MT stabilize HCS – microtubule stabilizers in HeLa cells; HeLa tubulin immunostaining HCS, 24 h; share of cells brighter than vehicle mean+2SD; % tubulin-high responders, % at 10 µM; 200,000 tested, 0.83% active; AID 2205;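 active means plate Z-score above 3 for both tubulin-high and condensed-nucleus cell shares, with cell loss under 80%, at 10 µM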;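 further: anti alpha tubulin signal scored within the nucleus-defined area of each cell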
NPY2 pot ag – potentiators or agonists of human neuropeptide Y receptor Y2; cells expressing NPY-Y2, potentiator/agonist read-out; activation, % at 3.6 µM; 220,000 tested, 0.45% active; AID 1359; in the data active means activation above about 27%;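 further: cells stimulated with NPY near EC25 plus isoproterenol at EC100; 0% = vehicle plus submaximal agonist and 100% = vehicle plus saturating agonist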
Target sequence (P49146 whole entry, looked up): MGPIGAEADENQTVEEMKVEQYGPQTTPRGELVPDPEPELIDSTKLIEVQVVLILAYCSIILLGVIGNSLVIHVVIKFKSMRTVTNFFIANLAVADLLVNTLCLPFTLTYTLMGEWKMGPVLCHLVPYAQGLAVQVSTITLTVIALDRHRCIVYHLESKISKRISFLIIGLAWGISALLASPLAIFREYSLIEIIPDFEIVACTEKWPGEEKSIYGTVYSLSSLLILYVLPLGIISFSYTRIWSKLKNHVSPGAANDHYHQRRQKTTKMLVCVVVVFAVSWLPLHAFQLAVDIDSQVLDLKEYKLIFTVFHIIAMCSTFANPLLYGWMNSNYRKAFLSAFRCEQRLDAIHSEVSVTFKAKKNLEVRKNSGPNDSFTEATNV
NPY Y2 blocker – antagonists of human neuropeptide Y receptor Y2 | P49146 | NPY-Y2 expressing cells, antagonist mode | inhibition, % at 2.7 µM | 140,000 tested, 0.99% active | AID 793; in the data active means inhibition above about 17%;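 further: 0% = vehicle with agonist challenge and 100% = reference antagonist with challenge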
NPY-Y1 antag – antagonists of human neuropeptide Y receptor Y1; P25929; HEK293-CNG Y1 cells, membrane potential fluorescence; NPY at EC95, then isoproterenol; inhibition, % at 3.6 µM; 200,000 tested, 1% active; AID 1040;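 active means inhibition above the campaign mean inhibition of all tested compounds plus 3 SD, cut at about 20% in these data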;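 further: 0% = DMSO wells given NPY plus isoproterenol and 100% = isoproterenol alone without NPY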
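material = HEK293 cells with Y1 receptor plus CNG channel | also added = NPY 25 nM then isoproterenol 1 µM plus Ro 20-1724 25 µM | schedule = dye 3 h, compound 60 min room temperature, stimulation 45 min | measured by = membrane potential fluorescence | benchmarks = high control isoproterenol alone, low control NPY with isoproterenol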
b-catenin transl – alters nuclear translocation of beta-catenin in HeLa cells. AID 1665. immunofluorescence imaging. 190,000 tested, 0.3% active. nuclear translocation activity, % at 5 µM;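 active means nuclear translocation activity above 50% at 5 µM, with a well cell count of 50 or more; inconclusive means wells under 50 cells across six images, flagged as toxic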;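 further: per-cell ratio of nuclear to cytoplasmic median beta-catenin stain intensity; plate controls were DMSO negative control for no effect and GSK-3 inhibitor IX positive control for full effect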
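System: HeLa cells, endogenous beta-catenin; compound dosing: 5 µM primary single dose, 0.1% DMSO, 0.02–20 µM confirmation series; incubation: 24 h compound exposure at 37°C, 5% CO2; signal: beta-catenin immunofluorescence imaging with DAPI; evaluation: % activation, nuclear-to-cytoplasmic median beta-catenin signal ratio per cell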
NPY1 pot ag – potentiators or agonists of human neuropeptide Y receptor Y1. activation, % at 3.6 µM. AID 1304. P25929. 220,000 tested, 0.37% active. NPY-Y1 expressing cells, potentiator/agonist activation; in the data active means activation above about 33%, passing the limit was not always enough;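 further: cells stimulated with NPY at EC10 then isoproterenol at EC100; 0% = low agonist plus stimulus and 100% = saturating agonist plus stimulus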
Active calls of the source: *; ? = inconclusive; / = no result given. Sampled rows, rich in hits. Any-hit rate of the full collection: about 2.6%.

SMILES	MT stabilize HCS	NPY2 pot ag	NPY Y2 blocker	NPY-Y1 antag	b-catenin transl	NPY1 pot ag
O=C(N/N=C/c1cccc(Cl)c1Cl)Nc1ccccc1	1	-8	12	4	-3	-36
CCOC(=O)c1ccc(NC(=O)Cn2c(-c3nonc3N)nc3ccccc32)cc1	2	-7	/	8	-3	9
Cc1cc(C)cc(NCc2cc3c(cc2[N+](=O)[O-])OCO3)c1	4	-4	8	-1	-1	0
c1ccc2c(Nc3ccc4c(c3)OCCO4)c3c(nc2c1)CCC3	7	3	/	7	4	9
CCOc1cccc(-c2nc(C(N)=O)c3[nH]c(=O)n(-c4cccc(Cl)c4)c3n2)c1O	3	-2	-1	0	-2	10
CCC(C)(C)c1ccc(OCCN2C(=O)NC(C)(C)C2=O)cc1	1	3	4	-1	/	8
O=C(/C=C/c1ccco1)NC(=S)Nc1ccc(N2CCOCC2)c(Cl)c1	48*	-9	2	3	0	3
O=C(c1ccc2c(c1)OCO2)C1CCCN(Cc2cc(F)ccc2-n2cccn2)C1 (centres undefined)	2	-19	/	3	-1	-19
COc1cc(C(=O)OCC(C)=O)ccc1OCc1c(C)noc1C	31*	-11	/	3	45	10
COc1ccc(C2N(Cc3ccccc3)CC(=O)N2/N=C(\C)c2ccccc2)cc1 (centres undefined)	3	3	3	9	5	-5
C=CCOc1ccc2ccccc2c1CNc1ncn[nH]1	3	-1	4	-2	/	-9
CC(C)CN1CCN(Cc2cccn2-c2ccccn2)CC1CCO (centres undefined)	5	-16	/	10	0	4
Cc1ccc(C(=O)Nc2ccc(S(=O)(=O)NCc3ccco3)cc2)cc1	2	-9	2	1	-3	15
c1ccc2c(c1)CCN(c1nc(CN3CCOCC3)nc3sc4c(c13)CCCC4)C2	2	-12	23*	23*	-4	-71
O=C(NCC1CCCO1)c1onc(CSc2ccccc2)c1C(=O)O (centres undefined)	4	-11	2	4	0	15
OC(COc1ccccc1Cl)CN1CCN(CC(O)COc2ccccc2Cl)CC1 (centres undefined)	2	48*	4	-14	0	86*
CCO[C@@H]1OC(C(=O)N2CCN(Cc3ccccc3)CC2)=C[C@H](c2coc3ccccc3c2=O)[C@H]1CCCO	4	-24	/	-2	0	-2
COc1ccc(C(CNC(=O)c2cc3ccccc3cc2OC)N2CCCC2)cc1 (centres undefined)	1	-30	18*	28*	/	-35
Cc1cc(C)c2nc(Cl)c(C3NC(=O)c4ccccc4N3)cc2c1 (centres undefined)	6	-10	/	-3	-3	-22
CO/N=C\CC(=O)Nc1ccc(Cl)cc1Cl	10*	-7	/	3	1	7
O=C(NC(=S)Nc1cccc(Cl)c1N1CCCCC1)c1ccc2c(c1)OCCO2	29*	15	4	6	86*	-14
O=C(N/N=C/c1ccc(O)cc1)Nc1cccc2nsnc12	11*	12	/	2	4	12
Cc1cccc(NC(=O)CCC(=O)OCC(=O)c2ccc(Oc3ccc([N+](=O)[O-])cc3)cc2)c1	2	47*	-1	7	2	53*
Cc1ccc(OCC(O)CN2CCN(c3ccccc3)CC2)cc1 (centres undefined)	3	-22	10	6	-2	-15
Clc1ccc(-c2cc(CSc3ccccc3)on2)cc1	1	-3	15	8	/	-43
SMILES	MT stabilize HCS	NPY2 pot ag	NPY Y2 blocker	NPY-Y1 antag	b-catenin transl	NPY1 pot ag
CC(C)Cn1c(N)c(C(=O)COC(=O)CCc2nc3ccccc3s2)c(=O)n(C)c1=O	2	26	/	20*	1	1
c1nc(N2CCN(Cc3ccc4c(c3)OCO4)CC2)c2[nH]cnc2n1	2	101*	5	4	0	57*
COc1cc(C2C=C(c3cccs3)Nc3ncnn32)cc(OC)c1OC (centres undefined)	3	14	/	10	119*	4
CC(/C=N/NC(=O)CSc1nc2ccccc2n1C)=C\c1ccco1	17*	3	7	-2	25	-9
CN1CCN(c2ccccc2NC(=O)c2ccc([N+](=O)[O-])cc2Cl)CC1	3	-11	/	-1	0	-3
COc1ccccc1NC(=O)CSc1nc2ccccc2cc1Cc1ccccc1	3	-8	21*	26*	/	-70
Cc1c(C(=O)OC2CCCC2)[nH]c2c1C(=O)CC(c1ccco1)C2 (centres undefined)	10	-8	4	10	132*	3
CSc1nnnn1-c1ccc(C)c(Cl)c1	6	8	9	-1	-1	2
CC(=O)Nc1ccc(S(=O)(=O)NC2=C(N3CCN(Cc4ccccc4)CC3)C(=O)c3ccccc3C2=O)cc1	2	4	-7	-12	0	5
Cc1cc(C)cc(C(=O)N2CC(=O)Nc3ccccc32)c1	28*	-4	4	8	154*	-7
Cc1ccc2cccc(NC(=O)c3ccc(Br)o3)c2n1	2	-15	11	15	-4	-33
CCCCNC(=O)COC(=O)c1ccc(NS(=O)(=O)c2ccc3c(c2)OCCO3)cc1	2	-16	4	4	/	-11
Cc1cccc(NC(=O)N2CCN(Cc3ccc4c(c3)OCO4)CC2)c1C	4	12	/	6	1	12
CCOc1ccc(C(=O)NC(=S)Nc2cccc(S(=O)(=O)NC3=NCCC3)c2)cc1	17*	-37	/	19	24	-5
CCn1c(SCC(=O)N/N=C/c2c[nH]c3ccccc23)nnc1-c1ccc(C(C)(C)C)cc1	2	44*	6	-9	-6	49*
CC[n+]1c(/C=C/C=C/N(C(C)=O)c2ccccc2)sc2cc(OC)ccc21	73*	-2	8	4	165*	19
Cc1c(C(=O)N/N=C/c2ccccc2)[nH]c2ccc(Cl)cc12	13	-16	-1	0	56*	-12
COc1ccc(S(=O)(=O)N2CCCN(CC(=O)Nc3ccc(OC)c(Cl)c3)CC2)cc1	3	-21	18*	38*	/	-46
COc1ccc(-c2cc(C(=O)Nc3nc4c(C)cccc4s3)c3ccccc3n2)cc1OC	2	-33	45*	47*	-1	-85
CN(C)S(=O)(=O)Nc1cc(F)cc(F)c1	3	-4	/	0	0	-6
Cc1cc(C(=O)CSc2nnc(NCc3ccccc3)s2)c(C)n1C	46	7	3	10	111*	-4
O=C(c1cnccn1)N(Cc1ccco1)C1(C(=O)NC2CCCC2)CCCCC1	2	-3	33*	42*	/	4
O=C(CSc1nnc(-c2ccccc2)n1-c1ccccc1)c1cccs1	1	31*	5	-2	-2	49*
Cc1ccccc1CCNC(=O)C1CCN(S(=O)(=O)c2ccc(-n3cnnn3)cc2)CC1	4	0	0	-1	-3	13
